Screening results from PubChem BioAssay.
The sample as a whole holds a higher share of hits than the screen did.
HCT116 bCat-KO: beta-catenin-lacking colon tumor cell growth suppression; viability, % at 10 µM; 140,000 compounds, 1.5% hits; HCT116 beta-catenin knockout viability, CellTiter-Glo, 60 h; stronger effect = lower value; AID 818;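 active means viability at or under a set limit, the compound median less 4 SD, cut at about 6% in these data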
Lung fibro prol: blocks proliferation of human lung fibroblasts. 85,000 compounds, 1.1% hits. viability, % at 10 µM. AID 719. LL 47 human lung fibroblast viability, ATP luminescence; stronger effect = lower value;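 active means viability at or below 50% in the single dose screen; inactive means viability above 50%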;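 further: compound exposure lasted 72 h before the ATP readout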
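Assay system: human lung fibroblast line LL 47, low passage. Input: 1,150 fibroblasts seeded per well. Times: overnight cell rest, 72 h compound treatment at 37 °C. Evaluation: % viability of median cell-only signal. Technique: luminescent ATP detection, CellTiter-Glo. Control set: cell-only wells, no compound.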
HUVEC prolif 384: inhibitors of human endothelial cell proliferation; HUVEC proliferation, CellTiter-Glo luminescence, 72 h; stronger effect = lower value; viability, % at 10 µM (by protocol); 86,000 compounds, 1.1% hits; AID 648;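 active means viability at or below 30%; inactive means viability above 30%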
PTEN del growth: growth suppressors of cells with PTEN tumor suppressor deletion; HCT116 PTEN-null viability, CellTiter-Glo, 60 h; stronger effect = lower value; viability, % at 10 µM; 140,000 compounds, 1.2% hits;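 active means viability at or below a set limit, 4 SD under the median of all tested compounds, cut at about 3.7% in these data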;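 further: PTEN knockout HCT116 line with beta catenin targeted HCT116 as companion control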
H69AR inhibit: blocks growth of human H69AR lung tumor cells | H69AR lung tumor viability, ATP luminescence, 72 h; stronger effect = lower value | 85,000 compounds, 6% hits | AID 598 | viability, % at 10 µM;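 active means viability at or below 40%; inactive means viability above 40%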;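 further: multidrug resistant small cell line overexpressing MRP-1 efflux transporter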
Large screens that a line does not name were inactive.

O=C(c1ccc(Cl)c(S(=O)(=O)NCc2ccccc2)c1)N1CCN(c2ccccn2)CC1	H69AR inhibit 21 (no result: PTEN del growth)
CN(CC(=O)Nc1ccc(F)cc1)C(=O)COc1ccc(C(=O)c2ccccc2)cc1	none (no result: Lung fibro prol, HUVEC prolif 384, H69AR inhibit)
COc1ccc(N2CCN(c3ncnc4c3[nH]c3ccccc34)CC2)cc1	none
CCOC(=O)CSC1=C(C#N)C(c2ccc(C)s2)CC(=O)N1 (stereo unspecified)	H69AR inhibit 35
COC(=O)N/N=C/c1cn(CC(C)COc2ccccc2)c2ccccc12 (stereo unspecified)	none (no result: Lung fibro prol, HUVEC prolif 384, H69AR inhibit)
N#CC1=C(N)Oc2cc(Nc3ccccc3)ccc2C1c1ccncc1 (stereo unspecified)	HUVEC prolif 384 3.1, H69AR inhibit 14
Brc1ccccc1-c1nnc(SCc2nc3ccccc3s2)o1	none (no result: Lung fibro prol, HUVEC prolif 384, H69AR inhibit)
CC(NC(=O)c1ccc(Br)cc1)c1ccccc1 (stereo unspecified)	none (no result: Lung fibro prol, HUVEC prolif 384, H69AR inhibit)
Cc1cc2c(c(=O)n1Cc1cccnc1)C(Cc1ccccc1)C(C#N)=C(N)O2 (stereo unspecified)	none
O=C(NCc1ccco1)Nc1ccc2nsnc2c1	H69AR inhibit 31
CCOC(=O)N1CCN(S(=O)(=O)c2ccc(C(=O)Nc3nc4ccccc4s3)cc2)CC1	H69AR inhibit 13
OC(COCC(F)(F)C(F)(F)C(F)(F)C(F)F)Cn1c2ccc(Cl)cc2c2cc(Cl)ccc21 (stereo unspecified)	HCT116 bCat-KO 2.2, PTEN del growth 1.7 (no result: Lung fibro prol, HUVEC prolif 384, H69AR inhibit)
CCNC1=C(Cl)C(=O)c2ccccc2C1=O	none
Cc1cccc(NC(=O)CSc2nc3ccccc3c3nc(CCc4c(C)n[nH]c4C)nn23)c1	Lung fibro prol 26, HUVEC prolif 384 2.0, H69AR inhibit 1.1
CC(C)(C)c1ccc(-c2n[nH]c(=S)n2/N=C/c2ccncc2)cc1	none (no result: Lung fibro prol, HUVEC prolif 384, H69AR inhibit)
CCOc1ccc(N(CC(=O)Nc2cccc(F)c2)S(=O)(=O)c2c(C)noc2C)cc1	H69AR inhibit 30
COc1cc(/C=c2\s/c(=C(/C#N)C(=O)N3CCCC3)n(-c3ccccc3)c2=O)ccc1O	HUVEC prolif 384 12, H69AR inhibit 10
Cn1cc(C(=O)c2ccc(Cl)cc2Cl)cc1C(=O)N/N=C(\N)COc1ccccc1	H69AR inhibit 33
CS(=O)(=O)Nc1nnc(SCC(=O)N(c2ccccc2)c2ccccc2)s1	none (no result: Lung fibro prol, HUVEC prolif 384, H69AR inhibit)
O=S(=O)(Nc1cccc2ncccc12)c1cccs1	HCT116 bCat-KO 1.7, PTEN del growth 1.5 (no result: Lung fibro prol, HUVEC prolif 384, H69AR inhibit)
O=C(COc1ccccc1)N1CCN(c2ncnc3c2cnn3-c2ccccc2)CC1	H69AR inhibit 40
CCCCC(=O)N/N=C/c1ccc(N2CCOCC2)c([N+](=O)[O-])c1	none (no result: Lung fibro prol, HUVEC prolif 384, H69AR inhibit)
C=CCSc1cc(C)nc2c(-c3ccc(Cl)cc3)c(C)nn12	H69AR inhibit 36
COC(=O)Cc1cc(=O)[nH]c(/N=C(\N)Nc2ccccc2C)n1	none
O=c1cc(O)c2sc3nc(-c4cccnc4)cc(C(F)(F)F)c3c2[nH]1	none (no result: Lung fibro prol, HUVEC prolif 384, H69AR inhibit)
COc1ccc(NC(=O)CN(c2cc(C)cc(C)c2)S(=O)(=O)c2c(C)noc2C)cc1	none
COC1(OC)C(/C=C/c2ccc(Cl)cc2)C(C#N)(C#N)C1(OC)OC (stereo unspecified)	HCT116 bCat-KO 4.2, HUVEC prolif 384 7.0, PTEN del growth 3.0, H69AR inhibit -0.4
Cn1c(C(=O)Nc2ccc3c(c2)OCCO3)cc2c(=O)n(C)c3ccccc3c21	H69AR inhibit 21
CCOC(=O)N/N=C/C=C/c1ccccc1	none (no result: Lung fibro prol, HUVEC prolif 384, H69AR inhibit)
O=C1c2ccccc2C2=Nc3ccccc3SC(c3cccc(F)c3)C12 (stereo unspecified)	HCT116 bCat-KO 2.2, PTEN del growth 3.5 (no result: Lung fibro prol, HUVEC prolif 384, H69AR inhibit)
Cc1cccn2c(=O)c3cc(C(=O)NCc4ccco4)c(=N)n(C(C)C)c3nc12	none
CCCCCCC1CCC(C(=O)Nn2c(C)nc3ccccc3c2=O)CC1 (stereo unspecified)	H69AR inhibit 35
Oc1cccc(Nc2nc(NCC3CCCO3)c3ccccc3n2)c1 (stereo unspecified)	HCT116 bCat-KO 1.9, PTEN del growth 3.4
O=C(Nc1ccc(Cl)cn1)c1ccc(-c2cc(Cl)ccc2Cl)o1	HCT116 bCat-KO 3.1 (no result: Lung fibro prol, HUVEC prolif 384, H69AR inhibit)
CCOC(=O)COc1ccc(/C=C/[N+](=O)[O-])c(OCC(=O)OCC)c1	HCT116 bCat-KO 4.0, PTEN del growth 1.9 (no result: Lung fibro prol, HUVEC prolif 384, H69AR inhibit)
C/C(=N\NC(=O)c1ccccc1C)c1cccc([N+](=O)[O-])c1	none (no result: Lung fibro prol, HUVEC prolif 384, H69AR inhibit)
Cc1ccc2nc3c(c(N)c2c1)CCN3c1ccccc1	none
O=C(OCC#CCSc1nnc(-c2cccc3ccccc23)o1)c1cccs1	H69AR inhibit 35
O=C(COc1ccc(-c2nnco2)cc1)N1CCN(S(=O)(=O)c2ccc3ccccc3c2)CC1	H69AR inhibit 36
S=C(NCc1ccco1)Nc1ccc(Cl)cc1	none (no result: Lung fibro prol, HUVEC prolif 384, H69AR inhibit)
O=C1CC(c2cccc(Cl)c2)Cc2nc(N3CCN(c4ccccc4)CC3)ncc21 (stereo unspecified)	none
O=C(c1ccc2c(=O)n(C3CCCC3)c(=S)[nH]c2c1)N1CCc2ccccc21	none
CCOc1ccc(C(=O)Nc2cc(C)on2)cc1	H69AR inhibit 36 (no result: Lung fibro prol)
